# Source: ChEMBL document CHEMBL1129791, “Antipsoriatic anthrones with modulated redox properties. 3. 10-thio-substituted 1,8-dihydroxy-9(10H)-anthracenones as inhibitors of keratinocyte growth, 5-lipoxygenase, and the formation of 12(S)-HETE in mouse epidermis” (J Med Chem, 1996)
# How the values were obtained:
# [1] = Deoxyribose degradation (DD) as umol of malondialdehyde/mmol of deoxyribose released by 75 uM; type: functional
# In short: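 Deoxyribose degradation run in 30 mM KH2PO4-KOH buffer, pH 7.4, with 75 µM compound. Incubated 2 h at 37 °C in shaking water bath. TBA-reactive material read at 532 nm and expressed as µmol malondialdehyde per mmol deoxyribose.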
# HaCaT [2] = test: Tested for antiproliferative activity against HaCaT cells; type: functional, cell-based; settings: Homo sapiens
# In short: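 HaCaT keratinocytes treated for 48 h. Dispersed cells counted by phase-contrast microscopy. Inhibition = (1 − test/control) × 100, using test N = 3 and control N = 6-8.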
# [3] = target: T1, Polyunsaturated fatty acid lipoxygenase ALOX12 (Mus musculus, UniProt P39655); test: Tested for inhibition of 12-LO (12-lipoxygenase) as an inhibitor of 12(S)-HETE biosynthesis in mouse epidermal homogenates
# T1 sequence (P39655 whole entry): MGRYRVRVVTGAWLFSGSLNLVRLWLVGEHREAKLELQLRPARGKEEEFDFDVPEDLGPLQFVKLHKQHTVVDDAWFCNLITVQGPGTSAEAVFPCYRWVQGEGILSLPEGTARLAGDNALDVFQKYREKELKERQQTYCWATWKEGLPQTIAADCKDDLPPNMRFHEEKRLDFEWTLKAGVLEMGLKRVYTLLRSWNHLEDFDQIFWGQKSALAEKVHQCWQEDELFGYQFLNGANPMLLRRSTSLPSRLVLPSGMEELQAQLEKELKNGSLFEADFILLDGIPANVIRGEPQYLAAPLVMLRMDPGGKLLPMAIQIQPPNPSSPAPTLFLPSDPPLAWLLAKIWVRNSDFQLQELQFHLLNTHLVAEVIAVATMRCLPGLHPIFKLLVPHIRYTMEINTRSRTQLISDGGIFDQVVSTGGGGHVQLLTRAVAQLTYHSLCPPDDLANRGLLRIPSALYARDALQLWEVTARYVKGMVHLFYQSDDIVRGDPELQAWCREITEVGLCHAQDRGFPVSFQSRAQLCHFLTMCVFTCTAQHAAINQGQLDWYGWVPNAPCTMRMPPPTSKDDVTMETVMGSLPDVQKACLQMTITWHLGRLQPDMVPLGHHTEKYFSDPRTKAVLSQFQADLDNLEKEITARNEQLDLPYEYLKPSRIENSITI
# [4] = target: T2, Arachidonate 5-lipoxygenase (Bos taurus, UniProt Q9BEG3); test: Tested for inhibition of 5-lipoxygenase as inhibition of 5-HETE and LTB4 biosynthesis in bovine PMNL
# T2 sequence (Q9BEG3 whole entry): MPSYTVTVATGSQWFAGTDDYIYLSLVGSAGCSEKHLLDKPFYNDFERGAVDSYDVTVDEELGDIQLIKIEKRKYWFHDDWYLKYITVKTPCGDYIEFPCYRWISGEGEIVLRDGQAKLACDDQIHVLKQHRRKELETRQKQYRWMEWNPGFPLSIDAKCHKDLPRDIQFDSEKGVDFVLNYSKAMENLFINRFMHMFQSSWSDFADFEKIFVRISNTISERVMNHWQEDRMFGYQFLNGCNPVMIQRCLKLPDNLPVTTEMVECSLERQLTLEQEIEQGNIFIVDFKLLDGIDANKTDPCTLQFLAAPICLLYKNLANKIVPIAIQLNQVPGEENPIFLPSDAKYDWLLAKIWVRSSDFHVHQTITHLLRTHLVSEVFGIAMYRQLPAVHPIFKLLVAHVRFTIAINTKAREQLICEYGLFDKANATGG
# [5] = Half life in ethanol at 25 degrees celsius was determined; type: ADME
# [6] = Half life in DMSO at 25 degrees celsius was determined; type: ADME
# [7] = Acidity constant in aqueous solution was determined; type: ADME
# In short: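 UV absorption spectra recorded in buffer solutions spanning pH 2.5–12.0, with measured pH values corrected where needed. Absorbance at pH 2.5 was taken as the neutral species and at pH 12.0 as the fully deprotonated species. pKa was obtained from titration curves of absorbance at suitable wavelengths.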
# [8] = half life in ethanol at 25 degrees celsius; type: ADME
# [9] = half life in DMSO at 25 degrees celsius; type: ADME
# HaCaT [10] = test: Compound was tested for activity of LDH(mU) release in HaCat cells after treatment with 2 uM compound; type: functional, Homo sapiens
# In short: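 Human HaCaT keratinocytes exposed to 2 µM compound for 4 h at 37 °C. Extracellular LDH measured by UV method with pyruvate and NADH, expressed as mU/mL. Vehicle controls run in parallel; N = 3.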
half-life [5] [h],half-life [6] [h],pKa [7],SMILES,DD [1],IC50 (HaCaT [2]) [µM],IC50 [3] [µM],IC50 [4] [µM],half-life [8] [h],half-life [9] [h],LDH (HaCaT [10]) [mU/mL]
,,,COc1cccc(SC2c3cccc(O)c3C(=O)c3c(O)cccc32)c1,4.29,1.8,30,,,,
,,,O=C(O)CCSC1c2cccc(O)c2C(=O)c2c(O)cccc21,6.34,1.9,30,2,,,
,,,O=C1c2c(O)cccc2C(SCCc2ccccc2)c2cccc(O)c21,2.78,4.7,> 30,30,3,4,
,,,CCOC(=O)CSC1c2cccc(O)c2C(=O)c2c(O)cccc21,4.51,4.5,> 30,> 30,,,
,,,O=C1c2c(O)cccc2C(SCC(O)CO)c2cccc(O)c21 (stereo not given),2.45,1.7,> 30,9,,,
,,,Nc1ccc(SC2c3cccc(O)c3C(=O)c3c(O)cccc32)cc1,1.49,0.9,> 30,7,,,184
,,,COC(=O)CCSC1c2cccc(O)c2C(=O)c2c(O)cccc21,5.25,1.1,27,15,,,133
34,55,6.2,O=C1c2c(O)cccc2C(Sc2ccc(O)cc2)c2cccc(O)c21,3.61,0.1,3,2,,,148
,,,CCCSC1c2cccc(O)c2C(=O)c2c(O)cccc21,2.81,1.2,> 30,> 30,,,117
,,,COc1ccccc1SC1c2cccc(O)c2C(=O)c2c(O)cccc21,4.33,4.2,3,6,,,
,,,CC(SC1c2cccc(O)c2C(=O)c2c(O)cccc21)C(=O)O (stereo not given),9.34,0.2,15,> 30,,,
,,,CCCCOC(=O)CSC1c2cccc(O)c2C(=O)c2c(O)cccc21,4.19,2.1,30,> 30,,,
,,,COC(=O)CSC1c2cccc(O)c2C(=O)c2c(O)cccc21,4.89,1.9,> 30,13,,,
,,,CCSC1c2cccc(O)c2C(=O)c2c(O)cccc21,4.23,1.4,> 30,> 30,,,
,,,O=C1c2c(O)cccc2C(Sc2ccccc2O)c2cccc(O)c21,3.7,1.7,30,5,,,174
,,,CCOC(=O)CCSC1c2cccc(O)c2C(=O)c2c(O)cccc21,5.52,1.6,30,> 30,,,124
12,28,5.4,O=C1c2c(O)cccc2C(Sc2ccccc2)c2cccc(O)c21,4.13,3.7,30,8,,,
,,,O=C1c2c(O)cccc2C(SCCCc2ccccc2)c2cccc(O)c21,2.71,> 5,,,,,
20,26,8.4,Nc1ccccc1SC1c2cccc(O)c2C(=O)c2c(O)cccc21,4.76,0.1,6,2,,,255
21,32,7.9,COc1ccc(SC2c3cccc(O)c3C(=O)c3c(O)cccc32)cc1,1.59,1.7,30,3,,,137
,,,NC(CSC1c2cccc(O)c2C(=O)c2c(O)cccc21)C(=O)O (stereo not given),2.33,> 5,30,> 30,,,
,,,O=C1c2c(O)cccc2C(SCCO)c2cccc(O)c21,2.49,1.2,> 30,2,,,136
,,,O=C1c2c(O)cccc2C(SCCCS)c2cccc(O)c21,4.09,0.8,30,> 30,,,369
,,,O=C1c2c(O)cccc2C(SCc2ccccc2)c2cccc(O)c21,3.74,1.4,30,> 30,,,
,,,O=C(O)CSC1c2cccc(O)c2C(=O)c2c(O)cccc21,6.12,> 5,30,> 30,,,

SMILES,half-life [5] [h],half-life [6] [h],pKa [7],DD [1],IC50 (HaCaT [2]) [µM],IC50 [3] [µM],IC50 [4] [µM],half-life [8] [h],half-life [9] [h],LDH (HaCaT [10]) [mU/mL]
COc1ccc(CSC2c3cccc(O)c3C(=O)c3c(O)cccc32)cc1,5,23,6.1,5.01,3,30,> 30,,,
CCCCOC(=O)CCSC1c2cccc(O)c2C(=O)c2c(O)cccc21,2,11,5.7,5.38,2.3,30,30,,,
